One series has as its target T1, K2P2.1 I110D (Mus musculus, UniProt P97438, I125D).
T1 sequence (P97438 1-411 isoform P97438-2 I110D): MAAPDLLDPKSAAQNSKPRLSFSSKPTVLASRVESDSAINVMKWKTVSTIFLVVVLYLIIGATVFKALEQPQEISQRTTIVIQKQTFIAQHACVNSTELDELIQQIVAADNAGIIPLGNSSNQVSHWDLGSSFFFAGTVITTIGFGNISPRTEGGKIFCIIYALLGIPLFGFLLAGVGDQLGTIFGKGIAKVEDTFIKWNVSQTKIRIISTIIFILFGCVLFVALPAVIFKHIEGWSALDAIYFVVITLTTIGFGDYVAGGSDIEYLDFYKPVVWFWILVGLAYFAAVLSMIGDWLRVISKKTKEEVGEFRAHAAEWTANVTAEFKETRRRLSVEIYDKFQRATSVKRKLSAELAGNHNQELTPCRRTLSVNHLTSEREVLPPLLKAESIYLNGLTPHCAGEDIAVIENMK
Nature of the series: TEVC recordings in Xenopus oocytes, K2P2.1 I110D. The class given is cell-based, Murine.

For series [1], the system named is K2P2.1 (TREK-1). The conditions noted are these: read-out: EC50 (ML335) activation, ref Lolicato et al., 2017; cited from earlier work.
The target of the next series is T2, K2P2.1 I110D/N147E (Mus musculus, UniProt P97438, I125D/N162E).
T2 sequence (P97438 1-411 isoform P97438-2 I110D/N147E): T1 sequence (P97438 1-411 isoform P97438-2 I110D) with N147E
Nature of the series: TEVC recordings in Xenopus oocytes, K2P2.1 I110D/N147E. The conditions noted are these: I110D/N147E pair; T = 298K. In kind it is cell-based, Murine. Put shortly:
(§1)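 Coupling energy was computed as ΔΔGΩ = RT lnΩ, with R=1.987 cal mol−1 deg−1 and T=298 K. Inputs were RuR inhibition measurements by TEVC in X. laevis oocytes expressing murine mutant channels: −80 mV hold, 500 ms ramp −140 to +50 mV, ND96 perfusion. IC50s came from a Hill fit with coefficient −1.0, using ≥3 oocytes from ≥2 batches per point.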

The next series addresses T3, K2P2.1 I110D/N147D (Mus musculus, UniProt P97438, I125D/N162D).
T3 sequence (P97438 1-411 isoform P97438-2 I110D/N147D): T1 sequence (P97438 1-411 isoform P97438-2 I110D) with N147D
Nature of the series: TEVC recordings in Xenopus oocytes, K2P2.1 I110D/N147D. In kind it is cell-based, Murine. The conditions noted are these: I110D/N147D pair; T = 298K. Summed up: as §1

The next series concerns the target T4, K2P2.1 I110E (Mus musculus, UniProt P97438, I125E).
T4 sequence (P97438 1-411 isoform P97438-2 I110E): T1 sequence (P97438 1-411 isoform P97438-2 I110D) with D110E
Nature of the series: TEVC recordings in Xenopus oocytes, K2P2.1 I110E. In kind it is cell-based, Murine. The conditions noted are these: K2P2.1 I110E versus K2P2.1 I110D. Put shortly:
(§2)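 Murine channel cRNA (0.1–6 ng) injected into defolliculated stage V–VI X. laevis oocytes kept at 18°C in ND96 with antibiotics. TEVC 24–48 h later with constant ND96 perfusion; −80 mV hold, 500 ms ramp −140 to +50 mV. Ruthenium compounds were freshly dissolved in ND96. Block corrected for uninjected-oocyte basal current. ≥3 oocytes from ≥2 batches per point; IC50 from Hill fit, coefficient fixed −1.0.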

A further series deals with T5, K2P10.1 (TREK-2) (Mus musculus, UniProt Q8BUW1).
T5 sequence (Q8BUW1 1-535): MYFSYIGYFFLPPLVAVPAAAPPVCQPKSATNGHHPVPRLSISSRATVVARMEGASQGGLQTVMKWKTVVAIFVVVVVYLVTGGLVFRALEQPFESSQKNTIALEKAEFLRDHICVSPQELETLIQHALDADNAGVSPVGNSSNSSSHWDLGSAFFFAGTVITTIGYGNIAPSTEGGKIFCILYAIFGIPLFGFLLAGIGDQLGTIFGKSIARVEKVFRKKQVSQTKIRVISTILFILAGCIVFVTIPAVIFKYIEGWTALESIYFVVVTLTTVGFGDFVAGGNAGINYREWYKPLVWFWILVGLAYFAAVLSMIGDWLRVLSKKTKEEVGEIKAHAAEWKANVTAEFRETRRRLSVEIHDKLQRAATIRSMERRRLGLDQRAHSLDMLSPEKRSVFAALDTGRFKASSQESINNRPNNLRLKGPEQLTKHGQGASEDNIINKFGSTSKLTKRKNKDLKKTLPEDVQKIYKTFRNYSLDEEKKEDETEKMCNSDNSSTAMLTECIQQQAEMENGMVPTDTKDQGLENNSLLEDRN
Nature of the series: TEVC recordings in Xenopus oocytes, K2P10.1. In kind it is cell-based, Murine. Put shortly: as §2

Series [2] addresses T6, K2P2.1 (TREK-1) (Mus musculus, UniProt P97438).
T6 sequence (P97438 1-411 isoform P97438-2): T1 sequence (P97438 1-411 isoform P97438-2 I110D) with D110I
Nature of the series: TEVC recordings in Xenopus oocytes, K2P2.1. The class given is cell-based, Murine. The conditions noted are these: 100 μM Ru360 applied to K2P2.1 (TREK-1). Summed up:
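Oocytes expressing murine wild-type channel were perfused with ND96 until current was stable, then with 100 μM Ru360 freshly prepared in ND96 and kept light-protected, until current stabilised again. Currents were elicited from a −80 mV hold by a 500 ms ramp −140 to +50 mV. Fractional block was corrected for basal current averaged from uninjected oocytes (n=14).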

The series “crystal structure” deals with the molecule itself. Nature of the series: crystal structure.

We go through 4 molecules from article PMC7245552 (Cell chemical biology, 2020).

Numbering of substitutions follows the chain as printed. Names may count otherwise.

Consider `CS(=O)(=O)Nc1ccc(C(=O)NCc2ccc(Cl)cc2Cl)cc1` [ML335], for which the EC50 (as a rule, the midpoint of the concentration-response curve) was 11.8 ± 2.3 µM on K2P2.1 I110D (read-out: EC50 (ML335) activation, TEVC) and 14.3 ± 2.7 µM in the series on K2P2.1 (TREK-1) [1].
In the case of `N.N.N.N.N.N.N.N.N.N.N.N.N.N.[Cl-].[Cl-].[Cl-].[Cl-].[Cl-].[Cl-].[O-2].[O-2].[Ru+3].[Ru+3].[Ru+4]` [RuR, Ruthenium Red], the “ΔΔG coupling energy, double mutant cycle analysis of RuR binding” value at K2P2.1 I110D/N147E is -0.3 kcal/mol; on K2P2.1 I110D/N147D, -4.1 kcal/mol. The “RuR inhibition fold weaker than that observed for K2P2.1 I110D” value at K2P2.1 I110E is reported as ~ 50 fold.
Consider Ru360, for which the “Ru360 IC50 fold weaker than that for RuR” value at K2P2.1 I110D and at K2P10.1 (TREK-2) was above 10 fold throughout. For the same molecule, the “Effect on channel current” value on K2P2.1 (TREK-1) [2] is reported as “no effect”.

B1: K2P2.1 (TREK-1)CRYST I110D (domain or fragment, mouse, UniProt P97438-2 21-322, looked up)
chain: SFSSKPTVLASRVESDSAINVMKWKTVSTIFLVVVLYLIIGATVFKALEQPQEISQRTTIVIQREKFLRAHPCVSDQELDELIQQIVAADNAGIIPLGASSNQVSHWDLGSSFFFAGTVITTIGFGNISPRTEGGKIFCIIYALLGIPLFGFLLAGVGDQLGTIFGKGIAKVEDTFIKWNVSQTKIRIISTIIFILFGCVLFVALPAVIFKHIEGWSALDAIYFVVITLTTIGFGDYVAGGSDIEYLDFYKPVVWFWILVGLAYFAAVLSMIGDWLRVICKKTKEAVGEFRAHAAEWTANVT
For the molecule B1, the binding result in “crystal structure” is “binds”.
